Experiment [1] deals with HCT-116. Briefly: Induction of apoptosis in Bax-/- human HCT116 cells assessed as increase in cleaved PARP level incubated for 48 hrs by Western blot method. The experiment is classed as functional, cell-based. The gist of the method:
(§1)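 Lysates were made in SDS buffer (2% SDS, 50 mM Tris-HCl pH 6.8) and quantified by BCA. Equal protein was run on 10% SDS-PAGE and transferred to PVDF. Membranes were blocked in 5% milk, probed overnight at 4 °C for cleaved PARP (1:1000) with GAPDH (1:5000), and detected with HRP secondary antibody and ECL.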

The test system of a further experiment is HEp-2. Briefly: Cytotoxicity against human Hep2 cells assessed as reduction in cell viability incubated for 24 hrs by MTT assay. It counts as functional, cell-based. The settings on record: HEp-2, 24 h. An outline of the steps: (§2)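 Cells were kept in McCoy's 5A with 10% fetal bovine serum, streptomycin and 100 units·mL⁻¹ penicillin at 37 °C under 5% CO₂/95% air. Viability was read by MTT optical density. IC50 is the concentration that lowers optical density by 50% relative to untreated cells. Values are means with SD of at least three independent determinations.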
(Tetrazolium dyes change colour on reduction, which living cells bring about.)

Experiment [2] has as its system HCT-116. Description: Inhibition of colony formation of human HCT116 cells pre-treated with 7.5 mM GSH for 2 hrs followed by 16 to 32 uM compound addition and further incubated for 24 hrs and measured after 10 days post dose in fresh medium by crystal violet staining based photography. The experiment is classed as functional, cell-based. The gist of the method:
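HCT116 seeded at about 300 per well in 12-well plates and grown 2 h. Pre-treated 2 h with H2O, 7.5 mM L-NAC or GSH, then exposed to compound for 24 h. Colonies grown 10 days in fresh medium, stained with crystal violet and counted. Triplicate wells.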

Experiment [3] concerns HCT-116. Briefly: Induction of apoptosis in human HCT116 cells assessed as increase in cleaved PARP level pre-incubated with 20 uM pan-caspase inhibitor Z-VAD-FMK for 5 hrs followed by compound addition and further incubated for 48 hrs by Western blot method. It counts as functional, cell-based. The gist of the method: (§3)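 Cells were pretreated for 5 h with DMSO or 20 µM Z-VAD-FMK before compound exposure. Lysates were made in SDS buffer and quantified by BCA. Proteins were run on 10% SDS-PAGE, transferred to PVDF, and probed with cleaved PARP (1:1000) and GAPDH (1:5000) loading control, with ECL detection.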
Background: A western blot detects proteins with antibodies after separation by electrophoresis.

For a further experiment, the system named is MCF7. Description: Cytotoxicity against human MCF7 cells assessed as reduction in cell viability incubated for 24 hrs by MTT assay. It counts as functional, cell-based. The settings on record: MCF7, 24 h. The gist of the method: as §2
Experiment [4] deals with HCT-116. Description: Induction of apoptosis in human HCT116 cells assessed as late apoptotic cells level pre-incubated with 20 uM pan-caspase inhibitor Z-VAD-FMK for 5 hrs followed by compound addition and further incubated for 48 hrs by Annexin V-FITC/PI staining based cytometry (reference value: 0.0%). On the set-up: scale not given: the % may be the effect or the level left. The experiment is classed as functional.

Experiment [5] deals with HCT-116. Description: Induction of apoptosis in Bax-/- human HCT116 cells assessed as necrotic cells level pre-incubated with 20 uM pan-caspase inhibitor Z-VAD-FMK for 5 hrs followed by compound addition and further incubated for 48 hrs by Annexin V-FITC/PI staining based cytometry (reference value: 0.2%). The experiment is classed as functional. On the set-up: scale not given: the % may be the effect or the level left.

The test system of experiment [6] is HCT-116. Briefly: Induction of apoptosis in human HCT116 cells assessed as viable cells level at 4 uM incubated for 24 hrs by Annexin V-FITC/PI staining based cytometry (reference value: 96.6%). It counts as functional.
Experiment [7] concerns HCT-116. Briefly: Induction of apoptosis in human HCT116 cells assessed as late apoptotic cells level at 2 uM incubated for 24 hrs by Annexin V-FITC/PI staining based cytometry (reference value: 0.5%). It counts as functional.
The subject of another experiment is HCT-8. Description: Cytotoxicity against human HCT8 cells assessed as reduction in cell viability incubated for 24 hrs by MTT assay. It counts as functional, cell-based. The settings on record: HCT-8, 24 h. An outline of the steps:
as §2

For experiment [8], the system named is HCT-116. Briefly: Inhibition of colony formation of p53-/- human HCT116 cells at 4 to 16 uM incubated for 24 hrs by crystal violet staining based photography. It counts as functional, cell-based. An outline of the steps:
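Cells (HCT116, RKO, HCT116 p53-/-, HCT116 Bax-/-) seeded at 300 per well in 12-well plates for 48 h, then treated 24 h. Drug medium replaced with fresh medium; about 10 days later colonies stained 15 min with crystal violet, photographed and counted. Run in triplicate.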

The test system of experiment [9] is HCT-116. Description: Induction of apoptosis in p53-/- human HCT116 cells assessed as viable cells level at 4 uM incubated for 48 hrs by Annexin V-FITC/PI staining based cytometry (reference value: 96.2%). The experiment is classed as functional. The gist of the method: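 HCT116 p53-/- cells (Vogelstein line) in McCoy's 5A with 10% FBS, 37 °C, 5% CO2. Seeded at 5×10^5 in 6-well plates, treated with vehicle or 4 μM at 80% confluence. After treatment, trypsinised, washed twice in ice-cold PBS pH 7.4, and stained in binding buffer with Annexin V-FITC and PI for 15 min at room temperature in the dark. Read by flow cytometry.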

In the next experiment the test system is HepG2. Briefly: Cytotoxicity against human HepG2 cells assessed as reduction in cell viability incubated for 24 hrs by MTT assay. It counts as functional, cell-based. The settings on record: HepG2, 24 h. The gist of the method: as §2
Experiment [10] has as its system HCT-116. Description: Induction of apoptosis in Bax-/- human HCT116 cells assessed as early apoptotic cells level pre-incubated with 20 uM pan-caspase inhibitor Z-VAD-FMK for 5 hrs followed by compound addition and further incubated for 48 hrs by Annexin V-FITC/PI staining based cytometry (reference value: 6.8%). The experiment is classed as functional. More on the design: scale not given: the % may be the effect or the level left.

The test system of experiment [11] is HCT-116. Briefly: Induction of apoptosis in human HCT116 cells assessed as increase in cleaved PARP level at 2 uM incubated for 24 hrs by Western blot method. The experiment is classed as functional, cell-based. The gist of the method: as §1
Experiment [12] deals with HCT-116. Description: Induction of apoptosis in Bax-/- human HCT116 cells assessed as increase in cleaved PARP level pre-incubated with 20 uM pan-caspase inhibitor Z-VAD-FMK for 5 hrs followed by compound addition and further incubated for 48 hrs by Western blot method. It counts as functional, cell-based. The gist of the method:
as §3

The test system of experiment [13] is HCT-116. Description: Induction of apoptosis in p53-/- human HCT116 cells assessed as early apoptotic cells level at 4 uM incubated for 48 hrs by Annexin V-FITC/PI staining based cytometry (reference value: 2.9%). The experiment is classed as functional. The gist of the method: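 Cells were plated at 5×10^5 per well and treated once 80% confluent. After trypsinisation and two washes in ice-cold PBS (pH 7.4), cells were stained with Annexin V-FITC and PI for 15 min at room temperature in the dark. Analysis was by flow cytometry. The legend gives vehicle or 4 µM for the p53-/- and Bax-/- lines.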

Experiment [14] relates to HCT-116. Briefly: Induction of apoptosis in human HCT116 cells assessed as subG1 phase cells level at 2 uM incubated for 24 hrs by […]PI staining based cytometry (reference value: 1%). It counts as functional. An outline of the steps: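 Cells were treated for 24 h, then fixed in 75% ethanol at -20 °C overnight. RNA was digested with 0.2 mg/mL RNase A for 30 min at 37 °C. Cells were stained with 50 µg/mL PI for 30 min in the dark, and DNA content was read by flow cytometry.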

Experiment [15] has as its system HCT-116. Description: Induction of apoptosis in human HCT116 cells assessed as necrotic cells level at 4 uM incubated for 24 hrs by Annexin V-FITC/PI staining based cytometry (reference value: 1.6%). It counts as functional.
Experiment [16] deals with HCT-116. Briefly: Induction of apoptosis in human HCT116 cells assessed as early apoptotic cells level at 4 uM incubated for 24 hrs by Annexin V-FITC/PI staining based cytometry (reference value: 1.3%). It counts as functional.
Experiment [17] has as its system HCT-116. Briefly: Induction of apoptosis in Bax-/- human HCT116 cells assessed as viable cells level pre-incubated with 20 uM pan-caspase inhibitor Z-VAD-FMK for 5 hrs followed by compound addition and further incubated for 48 hrs by Annexin V-FITC/PI staining based cytometry (reference value: 92.9%). The experiment is classed as functional.

Consider 1 compound from ChEMBL document CHEMBL4190353, “Synthesis, structure-activity relationships and preliminary mechanism of action of novel water-soluble 4-quinolone-3-carboxamides as antiproliferative agents” (Eur J Med Chem, 2017).

Active and inactive are the calls of the source. No cut-off for these calls is given here.

On to `CCN(CC)CCCNC(=O)c1cn(CCCc2ccccc2)c2cc(Cl)ccc2c1=O.Cl`, for which the outcome with HCT-116 [1] and in the experiment on HCT-116 [11] was Active. Moreover, the IC50 with HEp-2 was 3.53 µM; in the experiment with MCF7 it was 5.02 µM; in the experiment on HCT-8 it was 6.82 µM; in the experiment on HepG2 it was 3.94 µM. Besides, the inhibition result in the experiment on HCT-116 [2] was “inactive”. For the same compound, the result in the experiment on HCT-116 [3] and in the experiment on HCT-116 [12] was inactive. For the same compound, the Activity stood at 2% in the experiment with HCT-116 [4]; 1.2% in the experiment with HCT-116 [5]; 52.7% in the experiment on HCT-116 [6]; 1.5% with HCT-116 [7]; 72.1% with HCT-116 [9]; 10.2% in the experiment on HCT-116 [10]. Further, the Activity in the experiment with HCT-116 [13] was 24.8%; in the experiment on HCT-116 [14], 6.5%; with HCT-116 [15], 4.3%; in the experiment on HCT-116 [16], 38.2%; with HCT-116 [17] it was 87.7%. Besides, the inhibition entry in the experiment on HCT-116 [8] is “Active”.

A word on the IC50: it is the concentration needed to halve the response being measured.
